Assay results taken from ChEMBL document CHEMBL1154674, “Synthesis and evaluation of three 18F-labeled aminophenylbenzothiazoles as amyloid imaging agents” (J Med Chem, 2009).

Biological target: Amyloid-beta precursor protein (Homo sapiens, UniProt P05067)
Assay: Displacement of [125I]IMPY from beta-amyloid plaques in Alzheimer's disease patient brain homogenate
Format: tissue-based
How it was run: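 Test compound was added at 10^-5–10^-10 M, serially diluted in PBS containing 0.1% BSA. Nonspecific binding was defined with 600 nM unlabeled IMPY. Incubation was 37 °C for 2 h, followed by GF/B vacuum filtration, PBS washes and γ counting. Ki came from nonlinear regression.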

Amyloid-beta precursor protein, sequence (P05067 whole entry): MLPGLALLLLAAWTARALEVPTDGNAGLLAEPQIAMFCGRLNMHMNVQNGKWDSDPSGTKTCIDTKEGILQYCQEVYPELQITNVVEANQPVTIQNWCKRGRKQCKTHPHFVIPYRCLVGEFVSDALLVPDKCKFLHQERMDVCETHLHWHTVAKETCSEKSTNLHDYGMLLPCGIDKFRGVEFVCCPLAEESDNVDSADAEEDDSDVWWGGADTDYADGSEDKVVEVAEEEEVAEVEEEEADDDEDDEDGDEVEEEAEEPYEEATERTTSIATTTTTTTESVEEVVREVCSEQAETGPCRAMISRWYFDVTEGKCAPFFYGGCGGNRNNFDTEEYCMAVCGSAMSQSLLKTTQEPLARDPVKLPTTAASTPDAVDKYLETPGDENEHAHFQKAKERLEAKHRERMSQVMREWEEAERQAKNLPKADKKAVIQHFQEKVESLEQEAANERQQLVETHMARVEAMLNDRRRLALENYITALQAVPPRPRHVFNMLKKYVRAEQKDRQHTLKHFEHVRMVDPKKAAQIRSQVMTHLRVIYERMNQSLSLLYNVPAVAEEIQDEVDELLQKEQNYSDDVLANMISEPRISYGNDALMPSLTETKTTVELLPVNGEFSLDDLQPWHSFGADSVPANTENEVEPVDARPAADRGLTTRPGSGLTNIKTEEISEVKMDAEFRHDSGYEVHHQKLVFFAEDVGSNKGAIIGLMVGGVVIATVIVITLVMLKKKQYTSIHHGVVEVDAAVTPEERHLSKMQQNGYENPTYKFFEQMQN

Ki [nM] | SMILES
3.8 | CN(C)c1ccc2nc(-c3ccc(F)cc3)sc2c1
4.1 | CNc1ccc2nc(-c3ccc(F)cc3)sc2c1
